# Measured values collected from several papers.
# Compare with care: the assays were run in different laboratories.
# Target: Serine/threonine-protein kinase 4 (STK4, Homo sapiens, UniProt Q13043)
# Sequence (Q13043 1-487, as in one of the studies): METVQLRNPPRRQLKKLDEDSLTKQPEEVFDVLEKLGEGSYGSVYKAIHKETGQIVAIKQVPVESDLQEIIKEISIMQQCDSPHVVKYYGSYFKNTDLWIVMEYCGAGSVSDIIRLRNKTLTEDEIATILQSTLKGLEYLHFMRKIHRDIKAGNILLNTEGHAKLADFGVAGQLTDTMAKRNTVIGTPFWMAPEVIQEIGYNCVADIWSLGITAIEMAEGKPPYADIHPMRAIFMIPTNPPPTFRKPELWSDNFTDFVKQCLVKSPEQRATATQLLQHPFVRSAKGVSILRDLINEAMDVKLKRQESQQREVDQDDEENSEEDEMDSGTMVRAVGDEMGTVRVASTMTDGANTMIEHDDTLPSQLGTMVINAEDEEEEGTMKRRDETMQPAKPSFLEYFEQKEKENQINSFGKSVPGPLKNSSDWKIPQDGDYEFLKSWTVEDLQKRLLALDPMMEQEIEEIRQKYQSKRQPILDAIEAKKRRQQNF
Structure (SMILES),effect on,method,concentration,remaining binding [%]
CN(C)c1nccc(-c2cnc3ncccn23)n1,binding,,1 µM,88
O=C(c1ccc(Nc2nccc(-c3cc4ccccc4s3)n2)cc1)N1CCC(N2CCCC2)CC1,binding,competition with immobilised ligand,1 µM,100
c1cncc(-c2cccc(Nc3nccc(NC4CCCCC4)n3)c2)c1,binding,competition with immobilised ligand,10 µM,97
Cc1cnn2ncc(-c3ccnc(N(C)C)n3)c2c1,binding,,1 µM,97
COc1cnc(Nc2cccc(S(N)(=O)=O)c2)nc1N1CCN(c2ccccc2)C(=O)C1,binding,competition with immobilised ligand,1 µM,98
COc1cccc(CNC(=O)c2nc3scc(COCc4ccc(C(=O)O)cc4)c3c(=O)[nH]2)c1,cell-free assay,competition with immobilised ligand,1 µM,75
COc1ccnn2ncc(-c3ccnc(N(C)C)n3)c12,binding,,1 µM,100
Cc1c[nH]c2nccc(Oc3c(F)cc(Nc4cc(Cl)nc(N)n4)cc3F)c12,cell-free assay,competition with immobilised ligand,0.1 µM,100
C[C@@H]1CCN(c2nccc(-c3cnn4ncccc34)n2)C1,binding,,1 µM,85
O=C1CCc2cc(Nc3cc(OC4CCOCC4)c([N+](=O)[O-])cc3Cl)ccc2N1,cell-free assay,competition with immobilised ligand,1 µM,100
O=C(c1ccc(Nc2ncc(Cl)c(-c3ccc(Cl)s3)n2)cc1)N1CCC(N2CCCC2)CC1,binding,competition with immobilised ligand,1 µM,90
CN(CCCC(F)(F)F)c1nccc(-c2cnn3ncccc23)n1,binding,,1 µM,89
N#CC1(c2ccccn2)CCN(Cc2cc(C(=O)N3CCCC3)c(=O)n3ccccc23)CC1,cell-free assay,competition with immobilised ligand,1 µM,88
O=C(NCCCN1CCOCC1)c1ccc(Nc2nccc(-c3cc4ccccc4s3)n2)cc1,binding,competition with immobilised ligand,1 µM,100
Nc1c(C(=O)NCc2ccc(C(=O)NCCCC3CCCCC3)cc2)cnn1-c1ccccc1,cell-free assay,competition with immobilised ligand,0.1 µM,100
CCN1CCN(Cc2ccc(C(=O)Nc3ccc(C)c(Oc4ccc5c(c4)CC(=O)N5)c3)cc2C(F)(F)F)CC1,binding,competition with immobilised ligand,1 µM,100
CNC(=O)[C@@H]1CC[C@@H](n2c(-c3ccc4cnccc4c3)nc3ccc(C(=O)NCc4cccc(C(N)=O)c4)cc32)C1,binding,competition with immobilised ligand,1 µM,81
N[C@H]1CCN(c2nccc(-c3cnn4ncccc34)n2)C1,binding,,1 µM,100
CS(=O)(=O)c1cc(C2(NC(=O)c3cncc4c3cnn4-c3ccc(F)cc3)CC2)ccn1,cell-free assay,competition with immobilised ligand,1 µM,77
O=C(NCC1CCOCC1)c1n[nH]cc1NC(=O)c1c(F)cccc1F,binding,competition with immobilised ligand,1 µM,100
